Test results published in ChEMBL document CHEMBL2413013, “Triplex-forming ability of oligonucleotides containing 1-aryl-1,2,3-triazole nucleobases linked via a two atom-length spacer” (Bioorg Med Chem, 2013).

Tests used:
[1] = Binding affinity to hairpin double stranded DNA CG base pair in sodium cacodylate buffer at pH 6.8 assessed as triplex-forming ability measuring melting temperature after by UV melting experiment
How it was run: (§1)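 TFO and hairpin dsDNA target, each strand at 1.89 μM final, in 10 mM sodium cacodylate (pH 6.8) with 100 mM KCl and 50 mM MgCl₂. Annealed in boiling water, then cooled slowly to 5 °C. Melting was followed at 260 nm from 5 to 90 °C at 0.5 °C/min. Tm was taken by the two-point average method, mean of three independent runs.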

[2] = Binding affinity to hairpin double stranded DNA GC base pair in sodium cacodylate buffer at pH 6.8 assessed as triplex-forming ability measuring melting temperature after by UV melting experiment; how it was run: as §1
[3] = Binding affinity to hairpin double stranded DNA TA base pair in sodium cacodylate buffer at pH 6.8 assessed as triplex-forming ability measuring melting temperature after by UV melting experiment; how it was run: as §1
[4] = Binding affinity to hairpin double stranded DNA AT base pair in sodium cacodylate buffer at pH 6.8 assessed as triplex-forming ability measuring melting temperature after by UV melting experiment; how it was run: as §1

| SMILES | Tm [1] | Tm [2] | Tm [3] | Tm [4] |
| --- | --- | --- | --- | --- |
| Cc1cn([C@H]2C[C@H](O[PH](OCCC#N)(OC[C@H]3O[C@@H](n4cc(C)c(=O)[nH]c4=O)C[C@@H]3O[PH](OCCC#N)(OC[C@H]3O[C@@H](n4cc(C)c(=O)[nH]c4=O)C[C@@H]3O[PH](OCCC#N)(OC[C@H]3O[C@@H](n4cc(C)c(=O)[nH]c4=O)C[C@@H]3O[PH](OCCC#N)(OC[C@H]3O[C@@H](n4cc(C)c(=O)[nH]c4=O)C[C@@H]3O[PH](OCCC#N)(OC(C)[C@H]3O[C@@H](n4ccc(N)nc4=O)C[C@@H]3O[PH](OCCC#N)(OC[C@H]3O[C@@H](n4cc(C)c(=O)[nH]c4=O)C[C@@H]3O[PH](OCCC#N)(OC[C@H]3O[C@@H](OCc4cn(-c5cccc(O)c5)nn4)C[C@@H]3OP(=O)(O)OC[C@H]3O[C@@H](n4cc(C)c(=O)[nH]c4=O)C[C@@H]3O[PH](OCCC#N)(OC(C)[C@H]3O[C@@H](n4ccc(N)nc4=O)C[C@@H]3O[PH](OCCC#N)(OC[C@H]3O[C@@H](n4cc(C)c(=O)[nH]c4=O)C[C@@H]3O[PH](OCCC#N)(OC(C)[C@H]3O[C@@H](n4ccc(N)nc4=O)C[C@@H]3O[PH](OCCC#N)(OC[C@H]3O[C@@H](n4cc(C)c(=O)[nH]c4=O)C[C@@H]3O[PH](OCCC#N)(OC(C)[C@H]3O[C@@H](n4ccc(N)nc4=O)C[C@@H]3O[PH](OCCC#N)(OC[C@H]3O[C@@H](n4cc(C)c(=O)[nH]c4=O)C[C@@H]3O)N(C(C)C)C(C)C)N(C(C)C)C(C)C)N(C(C)C)C(C)C)N(C(C)C)C(C)C)N(C(C)C)C(C)C)N(C(C)C)C(C)C)N(C(C)C)C(C)C)N(C(C)C)C(C)C)N(C(C)C)C(C)C)N(C(C)C)C(C)C)N(C(C)C)C(C)C)N(C(C)C)C(C)C)N(C(C)C)C(C)C)[C@@H](CO)O2)c(=O)[nH]c1=O (stereo not given in full) | 24 °C | 21 °C | 21 °C | 20 °C |
| Cc1cn([C@H]2C[C@H](O[PH](OCCC#N)(OC[C@H]3O[C@@H](n4cc(C)c(=O)[nH]c4=O)C[C@@H]3O[PH](OCCC#N)(OC[C@H]3O[C@@H](n4cc(C)c(=O)[nH]c4=O)C[C@@H]3O[PH](OCCC#N)(OC[C@H]3O[C@@H](n4cc(C)c(=O)[nH]c4=O)C[C@@H]3O[PH](OCCC#N)(OC[C@H]3O[C@@H](n4cc(C)c(=O)[nH]c4=O)C[C@@H]3O[PH](OCCC#N)(OC(C)[C@H]3O[C@@H](n4ccc(N)nc4=O)C[C@@H]3O[PH](OCCC#N)(OC[C@H]3O[C@@H](n4cc(C)c(=O)[nH]c4=O)C[C@@H]3O[PH](OCCC#N)(OC[C@H]3O[C@@H](OCc4cn(-c5ccc(CO)cc5)nn4)C[C@@H]3OP(=O)(O)OC[C@H]3O[C@@H](n4cc(C)c(=O)[nH]c4=O)C[C@@H]3O[PH](OCCC#N)(OC(C)[C@H]3O[C@@H](n4ccc(N)nc4=O)C[C@@H]3O[PH](OCCC#N)(OC[C@H]3O[C@@H](n4cc(C)c(=O)[nH]c4=O)C[C@@H]3O[PH](OCCC#N)(OC(C)[C@H]3O[C@@H](n4ccc(N)nc4=O)C[C@@H]3O[PH](OCCC#N)(OC[C@H]3O[C@@H](n4cc(C)c(=O)[nH]c4=O)C[C@@H]3O[PH](OCCC#N)(OC(C)[C@H]3O[C@@H](n4ccc(N)nc4=O)C[C@@H]3O[PH](OCCC#N)(OC[C@H]3O[C@@H](n4cc(C)c(=O)[nH]c4=O)C[C@@H]3O)N(C(C)C)C(C)C)N(C(C)C)C(C)C)N(C(C)C)C(C)C)N(C(C)C)C(C)C)N(C(C)C)C(C)C)N(C(C)C)C(C)C)N(C(C)C)C(C)C)N(C(C)C)C(C)C)N(C(C)C)C(C)C)N(C(C)C)C(C)C)N(C(C)C)C(C)C)N(C(C)C)C(C)C)N(C(C)C)C(C)C)[C@@H](CO)O2)c(=O)[nH]c1=O (stereo not given in full) | 22 °C | 19 °C | 19 °C | 19 °C |
| Cc1cn([C@H]2C[C@H](O[PH](OCCC#N)(OC[C@H]3O[C@@H](n4cc(C)c(=O)[nH]c4=O)C[C@@H]3O[PH](OCCC#N)(OC[C@H]3O[C@@H](n4cc(C)c(=O)[nH]c4=O)C[C@@H]3O[PH](OCCC#N)(OC[C@H]3O[C@@H](n4cc(C)c(=O)[nH]c4=O)C[C@@H]3O[PH](OCCC#N)(OC[C@H]3O[C@@H](n4cc(C)c(=O)[nH]c4=O)C[C@@H]3O[PH](OCCC#N)(OC(C)[C@H]3O[C@@H](n4ccc(N)nc4=O)C[C@@H]3O[PH](OCCC#N)(OC[C@H]3O[C@@H](n4cc(C)c(=O)[nH]c4=O)C[C@@H]3O[PH](OCCC#N)(OC[C@H]3O[C@@H](CCc4cn(-c5cccc(CO)c5)nn4)C[C@@H]3OP(=O)(O)OC[C@H]3O[C@@H](n4cc(C)c(=O)[nH]c4=O)C[C@@H]3O[PH](OCCC#N)(OC(C)[C@H]3O[C@@H](n4ccc(N)nc4=O)C[C@@H]3O[PH](OCCC#N)(OC[C@H]3O[C@@H](n4cc(C)c(=O)[nH]c4=O)C[C@@H]3O[PH](OCCC#N)(OC(C)[C@H]3O[C@@H](n4ccc(N)nc4=O)C[C@@H]3O[PH](OCCC#N)(OC[C@H]3O[C@@H](n4cc(C)c(=O)[nH]c4=O)C[C@@H]3O[PH](OCCC#N)(OC(C)[C@H]3O[C@@H](n4ccc(N)nc4=O)C[C@@H]3O[PH](OCCC#N)(OC[C@H]3O[C@@H](n4cc(C)c(=O)[nH]c4=O)C[C@@H]3O)N(C(C)C)C(C)C)N(C(C)C)C(C)C)N(C(C)C)C(C)C)N(C(C)C)C(C)C)N(C(C)C)C(C)C)N(C(C)C)C(C)C)N(C(C)C)C(C)C)N(C(C)C)C(C)C)N(C(C)C)C(C)C)N(C(C)C)C(C)C)N(C(C)C)C(C)C)N(C(C)C)C(C)C)N(C(C)C)C(C)C)[C@@H](CO)O2)c(=O)[nH]c1=O (stereo not given in full) | 23 °C | 20 °C | 23 °C | 19 °C |
| Cc1cn([C@H]2C[C@H](O[PH](OCCC#N)(OC[C@H]3O[C@@H](n4cc(C)c(=O)[nH]c4=O)C[C@@H]3O[PH](OCCC#N)(OC[C@H]3O[C@@H](n4cc(C)c(=O)[nH]c4=O)C[C@@H]3O[PH](OCCC#N)(OC[C@H]3O[C@@H](n4cc(C)c(=O)[nH]c4=O)C[C@@H]3O[PH](OCCC#N)(OC[C@H]3O[C@@H](n4cc(C)c(=O)[nH]c4=O)C[C@@H]3O[PH](OCCC#N)(OC(C)[C@H]3O[C@@H](N4C=CC(N)=N[C@@H]4O)C[C@@H]3O[PH](OCCC#N)(OC[C@H]3O[C@@H](n4cc(C)c(=O)[nH]c4=O)C[C@@H]3O[PH](OCCC#N)(OC[C@H]3O[C@@H](OCc4cn(-c5ccccc5C(N)=O)nn4)C[C@@H]3OP(=O)(O)OC[C@H]3O[C@@H](n4cc(C)c(=O)[nH]c4=O)C[C@@H]3O[PH](OCCC#N)(OC(C)[C@H]3O[C@@H](n4ccc(N)nc4=O)C[C@@H]3O[PH](OCCC#N)(OC[C@H]3O[C@@H](n4cc(C)c(=O)[nH]c4=O)C[C@@H]3O[PH](OCCC#N)(OC(C)[C@H]3O[C@@H](n4ccc(N)nc4=O)C[C@@H]3O[PH](OCCC#N)(OC[C@H]3O[C@@H](n4cc(C)c(=O)[nH]c4=O)C[C@@H]3O[PH](OCCC#N)(OC(C)[C@H]3O[C@@H](n4ccc(N)nc4=O)C[C@@H]3O[PH](OCCC#N)(OC[C@H]3O[C@@H](n4cc(C)c(=O)[nH]c4=O)C[C@@H]3O)N(C(C)C)C(C)C)N(C(C)C)C(C)C)N(C(C)C)C(C)C)N(C(C)C)C(C)C)N(C(C)C)C(C)C)N(C(C)C)C(C)C)N(C(C)C)C(C)C)N(C(C)C)C(C)C)N(C(C)C)C(C)C)N(C(C)C)C(C)C)N(C(C)C)C(C)C)N(C(C)C)C(C)C)N(C(C)C)C(C)C)[C@@H](CO)O2)c(=O)[nH]c1=O (stereo not given in full) | 21 °C | 19 °C | 17 °C | 18 °C |
| Cc1cn([C@H]2C[C@H](O[PH](OCCC#N)(OC[C@H]3O[C@@H](n4cc(C)c(=O)[nH]c4=O)C[C@@H]3O[PH](OCCC#N)(OC[C@H]3O[C@@H](n4cc(C)c(=O)[nH]c4=O)C[C@@H]3O[PH](OCCC#N)(OC[C@H]3O[C@@H](n4cc(C)c(=O)[nH]c4=O)C[C@@H]3O[PH](OCCC#N)(OC[C@H]3O[C@@H](n4cc(C)c(=O)[nH]c4=O)C[C@@H]3O[PH](OCCC#N)(OC(C)[C@H]3O[C@@H](n4ccc(N)nc4=O)C[C@@H]3O[PH](OCCC#N)(OC[C@H]3O[C@@H](n4cc(C)c(=O)[nH]c4=O)C[C@@H]3O[PH](OCCC#N)(OC[C@H]3O[C@@H](CCc4cn(-c5cccc(NC(N)=O)c5)nn4)C[C@@H]3OP(=O)(O)OC[C@H]3O[C@@H](n4cc(C)c(=O)[nH]c4=O)C[C@@H]3O[PH](OCCC#N)(OC(C)[C@H]3O[C@@H](n4ccc(N)nc4=O)C[C@@H]3O[PH](OCCC#N)(OC[C@H]3O[C@@H](n4cc(C)c(=O)[nH]c4=O)C[C@@H]3O[PH](OCCC#N)(OC(C)[C@H]3O[C@@H](n4ccc(N)nc4=O)C[C@@H]3O[PH](OCCC#N)(OC[C@H]3O[C@@H](n4cc(C)c(=O)[nH]c4=O)C[C@@H]3O[PH](OCCC#N)(OC(C)[C@H]3O[C@@H](n4ccc(N)nc4=O)C[C@@H]3O[PH](OCCC#N)(OC[C@H]3O[C@@H](n4cc(C)c(=O)[nH]c4=O)C[C@@H]3O)N(C(C)C)C(C)C)N(C(C)C)C(C)C)N(C(C)C)C(C)C)N(C(C)C)C(C)C)N(C(C)C)C(C)C)N(C(C)C)C(C)C)N(C(C)C)C(C)C)N(C(C)C)C(C)C)N(C(C)C)C(C)C)N(C(C)C)C(C)C)N(C(C)C)C(C)C)N(C(C)C)C(C)C)N(C(C)C)C(C)C)[C@@H](CO)O2)c(=O)[nH]c1=O (stereo not given in full) | 27 °C | 23 °C | 28 °C | 23 °C |
